These results are taken from ChEMBL document CHEMBL1156240, “Papyriferic acid derivatives as reversal agents of multidrug resistance in cancer cells” (Bioorg Med Chem, 2010).

One assay deals with KB. In words: Cytotoxicity against human KB cells after 48 hrs by MTT assay. It counts as functional, cell-based. (In general: Tetrazolium assays rely on reduction of a dye to a coloured formazan, in cell work by metabolically active cells.)
Assay [1] is described as follows: Cytotoxicity against human multidrug-resistant KB-C2 cells after 48 hrs by MTT assay. Conditions: KB-C2, 48 h. Format: functional, cell-based. The essentials: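 Seeded 5 × 10³ cells/well, preincubated 24 h, then compounds at 2, 10, 50, 100 µg/mL in medium (0.5% DMSO final) for 48 h. MTT 0.5 mg/mL for 4 h, formazan dissolved in DMSO, OD 540 nm; IC50 relative to vehicle controls.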

Structures are written as SMILES.

Usually IC50 stands for the concentration that gives 50% inhibition. Low readings indicate inhibition by little substance, high ones a need for much substance. Consider `CCCCCOC(=O)CC(=O)O[C@@H]1CC[C@]2(C)[C@H]3C[C@@H](OC(C)=O)[C@@H]4[C@@H]([C@]5(C)CC[C@H](C(C)(C)O)O5)CC[C@@]4(C)[C@]3(C)CC[C@H]2C1(C)C`, for which the IC50 in the assay with KB is 45.4 µM; in assay [1] it was above 100 µM.

Take `CCCCOC(=O)CC(=O)O[C@@H]1CC[C@]2(C)[C@H]3CC[C@@H]4[C@@H]([C@]5(C)CC[C@H](C(C)(C)O)O5)CC[C@@]4(C)[C@]3(C)CC[C@H]2C1(C)C`: the IC50 (with KB; in assay [1]) was above 100 µM throughout.

As for `COc1ccc(CCN(C)CCCC(C#N)(c2ccc(OC)c(OC)c2)C(C)C)cc1OC` (stereo not drawn), the IC50 in assay [1] is above 100 µM.

As for `CCOC(=O)CC(=O)O[C@@H]1CC[C@]2(C)[C@H]3C[C@@H](OC(C)=O)[C@@H]4[C@@H]([C@]5(C)CC[C@H](C(C)(C)O)O5)CC[C@@]4(C)[C@]3(C)CC[C@H]2C1(C)C`, the figures for the concentration for half-maximal inhibition (IC50) (in the assay on KB; in assay [1]) were 39.1 µM and 64.3 µM, respectively.

Regarding `CCCCOC(=O)CC(=O)O[C@@H]1CC[C@]2(C)[C@H]3C[C@@H](OC(C)=O)[C@@H]4[C@@H]([C@]5(C)CC[C@H](C(C)(C)O)O5)CC[C@@]4(C)[C@]3(C)CC[C@H]2C1(C)C`, the IC50 in the assay with KB is 40.8 µM; in assay [1] it was above 100 µM.

Regarding `CCCCCCOC(=O)CC(=O)O[C@@H]1CC[C@]2(C)[C@H]3CC[C@@H]4[C@@H]([C@]5(C)CC[C@H](C(C)(C)O)O5)CC[C@@]4(C)[C@]3(C)CC[C@H]2C1(C)C`, the IC50 (with KB; in assay [1]) was above 100 µM throughout.

As to `CCCCCCCCCNC(=O)CC(=O)O[C@@H]1CC[C@]2(C)[C@H]3C[C@@H](OC(C)=O)[C@@H]4[C@@H]([C@]5(C)CC[C@H](C(C)(C)OC(=O)C(=O)NCCCCCCCCC)O5)CC[C@@]4(C)[C@]3(C)CC[C@H]2C1(C)C`, the IC50 (in the assay with KB; in assay [1]) was above 100 µM each time.

For `CCCCCCOC(=O)CC(=O)O[C@@H]1CC[C@]2(C)[C@H]3C[C@@H](OC(C)=O)[C@@H]4[C@@H]([C@]5(C)CC[C@H](C(C)(C)O)O5)CC[C@@]4(C)[C@]3(C)CC[C@H]2C1(C)C`, the IC50 in the assay on KB is 70.7 µM; in assay [1], above 100 µM.

For the compound `CC(=O)O[C@@H]1C[C@@H]2[C@@]3(C)CC[C@@H](OC(=O)CC(=O)OC(C)C)C(C)(C)[C@@H]3CC[C@@]2(C)[C@]2(C)CC[C@H]([C@]3(C)CC[C@H](C(C)(C)O)O3)[C@@H]12`, the IC50 is 74.6 µM with KB and above 100 µM in assay [1].

As for `CCCOC(=O)CC(=O)O[C@@H]1CC[C@]2(C)[C@H]3CC[C@@H]4[C@@H]([C@]5(C)CC[C@H](C(C)(C)O)O5)CC[C@@]4(C)[C@]3(C)CC[C@H]2C1(C)C`, the IC50 in the assay with KB was 60.3 µM; in assay [1], above 100 µM.

For `CC(C)COC(=O)CC(=O)O[C@@H]1CC[C@]2(C)[C@H]3CC[C@@H]4[C@@H]([C@]5(C)CC[C@H](C(C)(C)O)O5)CC[C@@]4(C)[C@]3(C)CC[C@H]2C1(C)C`, the IC50 with KB is 97 µM; in assay [1], above 100 µM.

For the compound `CCCCCOC(=O)CC(=O)O[C@@H]1CC[C@]2(C)[C@H]3CC[C@@H]4[C@@H]([C@]5(C)CC[C@H](C(C)(C)O)O5)CC[C@@]4(C)[C@]3(C)CC[C@H]2C1(C)C`, the IC50 (in the assay on KB; in assay [1]) was above 100 µM each time.

For `CCCCCCCOC(=O)CC(=O)O[C@@H]1CC[C@]2(C)[C@H]3CC[C@@H]4[C@@H]([C@]5(C)CC[C@H](C(C)(C)O)O5)CC[C@@]4(C)[C@]3(C)CC[C@H]2C1(C)C`, the IC50 (in the assay on KB; in assay [1]) was above 100 µM in each case.

With `CCCCCNC(=O)CC(=O)O[C@@H]1CC[C@]2(C)[C@H]3C[C@@H](OC(C)=O)[C@@H]4[C@@H]([C@]5(C)CC[C@H](C(C)(C)O)O5)CC[C@@]4(C)[C@]3(C)CC[C@H]2C1(C)C`, the IC50 (in the assay on KB; in assay [1]) was 38.3 µM throughout.

As to `CC(=O)O[C@@H]1C[C@@H]2[C@@]3(C)CC[C@@H](OC(=O)CC(=O)NCc4ccccc4)C(C)(C)[C@@H]3CC[C@@]2(C)[C@]2(C)CC[C@H]([C@]3(C)CC[C@H](C(C)(C)OC(=O)C(=O)NCc4ccccc4)O3)[C@@H]12`, the IC50 (in the assay with KB; in assay [1]) was above 100 µM each time.

In the case of `CC(=O)O[C@@H]1C[C@@H]2[C@@]3(C)CC[C@@H](OC(=O)CC(=O)NCc4ccccc4)C(C)(C)[C@@H]3CC[C@@]2(C)[C@]2(C)CC[C@H]([C@]3(C)CC[C@H](C(C)(C)O)O3)[C@@H]12`, the figures for the IC50 (in the assay on KB; in assay [1]) were 31.9 µM and 33.2 µM, respectively.

In the case of `COc1cc2c(c(OC)c1OC)-c1ccc(OC)c(=O)cc1[C@@H](NC(C)=O)CC2` [COLCHICINE], the half-inhibitory concentration (IC50) in assay [1] was determined as 10.9 µM.

Consider `CCCCNC(=O)CC(=O)O[C@@H]1CC[C@]2(C)[C@H]3C[C@@H](OC(C)=O)[C@@H]4[C@@H]([C@]5(C)CC[C@H](C(C)(C)O)O5)CC[C@@]4(C)[C@]3(C)CC[C@H]2C1(C)C`, for which the values for the IC50 (in the assay on KB; in assay [1]) were 24.9 µM and 24.4 µM, respectively.

Take `CCCNC(=O)CC(=O)O[C@@H]1CC[C@]2(C)[C@H]3C[C@@H](OC(C)=O)[C@@H]4[C@@H]([C@]5(C)CC[C@H](C(C)(C)O)O5)CC[C@@]4(C)[C@]3(C)CC[C@H]2C1(C)C`: the IC50 in the assay with KB stood at 46.1 µM; in assay [1], 40.8 µM.

For the compound `CCCOC(=O)CC(=O)O[C@@H]1CC[C@]2(C)[C@H]3C[C@@H](OC(C)=O)[C@@H]4[C@@H]([C@]5(C)CC[C@H](C(C)(C)O)O5)CC[C@@]4(C)[C@]3(C)CC[C@H]2C1(C)C`, the IC50 with KB is 27.8 µM; in assay [1], 67.8 µM.

Turning to `CC(=O)O[C@@H]1C[C@@H]2[C@@]3(C)CC[C@@H](OC(=O)CC(=O)OC(C)(C)C)C(C)(C)[C@@H]3CC[C@@]2(C)[C@]2(C)CC[C@H]([C@]3(C)CC[C@H](C(C)(C)O)O3)[C@@H]12`, the figures for the IC50 (with KB; in assay [1]) were 31.5 µM and above 100 µM, respectively.

Turning to `CCCCCCCCCNC(=O)CC(=O)O[C@@H]1CC[C@]2(C)[C@H]3C[C@@H](OC(C)=O)[C@@H]4[C@@H]([C@]5(C)CC[C@H](C(C)(C)O)O5)CC[C@@]4(C)[C@]3(C)CC[C@H]2C1(C)C`, the values for the IC50 (in the assay on KB; in assay [1]) were 42.8 µM and above 100 µM, respectively.

In the case of `CC(=O)O[C@@H]1C[C@@H]2[C@@]3(C)CC[C@@H](OC(=O)CC(=O)Nc4ccccc4)C(C)(C)[C@@H]3CC[C@@]2(C)[C@]2(C)CC[C@H]([C@]3(C)CC[C@H](C(C)(C)O)O3)[C@@H]12`, the figures for the concentration for half-maximal inhibition (IC50) (in the assay with KB; in assay [1]) were 28.3 µM and 26.2 µM, respectively.

As for `CC(=O)O[C@@H]1C[C@@H]2[C@@]3(C)CC[C@@H](OC(=O)CC(=O)Nc4ccccc4)C(C)(C)[C@@H]3CC[C@@]2(C)[C@]2(C)CC[C@H]([C@]3(C)CC[C@H](C(C)(C)OC(=O)C(=O)Nc4ccccc4)O3)[C@@H]12`, the IC50 (in the assay on KB; in assay [1]) was above 100 µM in each case.

As to `CC(=O)O[C@@H]1C[C@@H]2[C@@]3(C)CC[C@@H](OC(=O)CC(=O)NC(C)(C)C)C(C)(C)[C@@H]3CC[C@@]2(C)[C@]2(C)CC[C@H]([C@]3(C)CC[C@H](C(C)(C)OC(=O)C(=O)NC(C)(C)C)O3)[C@@H]12`, the IC50 (in the assay on KB; in assay [1]) was above 100 µM in each case.

As for `CCCCCCCCOC(=O)CC(=O)O[C@@H]1CC[C@]2(C)[C@H]3C[C@@H](OC(C)=O)[C@@H]4[C@@H]([C@]5(C)CC[C@H](C(C)(C)O)O5)CC[C@@]4(C)[C@]3(C)CC[C@H]2C1(C)C`, the IC50 (in the assay on KB; in assay [1]) was above 100 µM throughout.

In the case of `CC(C)OC(=O)CC(=O)O[C@@H]1CC[C@]2(C)[C@H]3CC[C@@H]4[C@@H]([C@]5(C)CC[C@H](C(C)(C)O)O5)CC[C@@]4(C)[C@]3(C)CC[C@H]2C1(C)C`, the IC50 (in the assay with KB; in assay [1]) was above 100 µM each time.

Turning to `C=CCOC(=O)CC(=O)O[C@@H]1CC[C@]2(C)[C@H]3C[C@@H](OC(C)=O)[C@@H]4[C@@H]([C@]5(C)CC[C@H](C(C)(C)O)O5)CC[C@@]4(C)[C@]3(C)CC[C@H]2C1(C)C`, the IC50 with KB is 34.8 µM; in assay [1], 48.3 µM.

Regarding `CC(=O)O[C@@H]1C[C@@H]2[C@@]3(C)CC[C@@H](OC(=O)CC(=O)OCc4ccccc4)C(C)(C)[C@@H]3CC[C@@]2(C)[C@]2(C)CC[C@H]([C@]3(C)CC[C@H](C(C)(C)O)O3)[C@@H]12`, the IC50 in the assay on KB is 43.7 µM; in assay [1], above 100 µM.

On to `COc1ccc(OC)c(NC(=O)CC(=O)O[C@@H]2CC[C@]3(C)[C@H]4C[C@@H](OC(C)=O)[C@@H]5[C@@H]([C@]6(C)CC[C@H](C(C)(C)OC(=O)C(=O)Nc7cc(OC)ccc7OC)O6)CC[C@@]5(C)[C@]4(C)CC[C@H]3C2(C)C)c1`, for which the IC50 (with KB; in assay [1]) was above 100 µM in each case.

Turning to `COc1cccc2c1C(=O)c1c(O)c3c(c(O)c1C2=O)C[C@@](O)(C(C)=O)C[C@@H]3O[C@H]1C[C@H](N)[C@H](O)[C@H](C)O1` [DAUNORUBICIN], the IC50 amounted to 0.64 µM with KB and 16.2 µM in assay [1].

Turning to `CCCCCCCCOC(=O)CC(=O)O[C@@H]1CC[C@]2(C)[C@H]3CC[C@@H]4[C@@H]([C@]5(C)CC[C@H](C(C)(C)O)O5)CC[C@@]4(C)[C@]3(C)CC[C@H]2C1(C)C`, the IC50 (with KB; in assay [1]) was above 100 µM in each case.

Regarding `CC(=O)O[C@@H]1C[C@@H]2[C@@]3(C)CC[C@@H](OC(=O)CC(=O)OCC(C)C)C(C)(C)[C@@H]3CC[C@@]2(C)[C@]2(C)CC[C@H]([C@]3(C)CC[C@H](C(C)(C)O)O3)[C@@H]12`, the IC50 was 33.3 µM in the assay on KB and above 100 µM in assay [1].

On to `CCCCCNC(=O)CC(=O)O[C@@H]1CC[C@]2(C)[C@H]3C[C@@H](OC(C)=O)[C@@H]4[C@@H]([C@]5(C)CC[C@H](C(C)(C)OC(=O)C(=O)NCCCCC)O5)CC[C@@]4(C)[C@]3(C)CC[C@H]2C1(C)C`, for which the IC50 (in the assay on KB; in assay [1]) was above 100 µM each time.

With `CCCCCCCOC(=O)CC(=O)O[C@@H]1CC[C@]2(C)[C@H]3C[C@@H](OC(C)=O)[C@@H]4[C@@H]([C@]5(C)CC[C@H](C(C)(C)O)O5)CC[C@@]4(C)[C@]3(C)CC[C@H]2C1(C)C`, the IC50 (in the assay with KB; in assay [1]) was above 100 µM each time.
